Measured values: ChEMBL document CHEMBL4616681, “Discovery of 3-Pyridyl Isoindolin-1-one Derivatives as Potent, Selective, and Orally Active Aldosterone Synthase (CYP11B2) Inhibitors” (J Med Chem, 2020)
Activity calls are given as the source filed them.

Experiments:
[1] = test system: Cynomolgus monkey; assay: In vivo inhibition of CYP11B1 in cynomolgus monkey assessed as reduction in ACTH-induced cortisol at 0.01 to 1 mg/kg, po preincubated for 1 hr followed by ACTH challenge and measured after 60 mins by LC/MS-MS analysis; format: ADME, organism-based, Macaca fascicularis
In short: (§1)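 Cynomolgus monkeys preselected as Synacthen responders (at least 2-fold rise in aldosterone, cortisol and corticosterone). Two animals per group. Oral vehicle or compound at 0.01–10 mg/kg in hydroxyethylcellulose/polysorbate 80/paraben suspension (2 mL/kg) at T=0, then 14.5 µg/kg Synacthen i.m. at 1 hr. EDTA blood drawn from -5 min to 24 h. Plasma steroids measured by LC/MS-MS; data shown 60 min after challenge.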

[2] = test system: Cynomolgus monkey; assay: In vivo inhibition of CYP11B1 in cynomolgus monkey assessed as reduction in ACTH-induced 11-deoxycortisol at 0.01 to 10 mg/kg, po preincubated for 1 hr followed by ACTH challenge and measured after 60 mins by LC/MS-MS analysis; format: ADME, organism-based, Macaca fascicularis; in short: as §1
[3] = test system: Cynomolgus monkey; assay: In vivo inhibition of CYP11B2 in cynomolgus monkey assessed as reduction in ACTH-induced corticosterone at 0.01 to 10 mg/kg, po preincubated for 1 hr followed by ACTH challenge and measured after 60 mins by LC/MS-MS analysis; format: functional, organism-based; conditions: Macaca fascicularis; in short: as §1
[4] = test system: Cynomolgus monkey; assay: In vivo inhibition of CYP11B2 in cynomolgus monkey assessed as reduction in ACTH-induced aldosterone at 0.01 to 10 mg/kg, po preincubated for 1 hr followed by ACTH challenge and measured after 60 mins by LC/MS-MS analysis; format: functional, organism-based; conditions: Macaca fascicularis; in short: as §1
[5] = test system: Cynomolgus monkey; assay: In vivo inhibition of CYP11B1 in cynomolgus monkey assessed as reduction in ACTH-induced cortisol at 10 mg/kg, po preincubated for 1 hr followed by ACTH challenge and measured after 60 mins by LC/MS-MS analysis; format: ADME, organism-based, Macaca fascicularis; in short: as §1
[6] = Selectivity ratio of IC50 for human CYP11B1 expressed in human renal leiomyoblastoma cells harboring FDXR/FDX to IC50 for human CYP11B2 expressed in human renal leiomyoblastoma cells harboring FDXR/FDX; format: cell-based
In short: (§2)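 Cells with endogenous FDXR/FDX and no detectable CYP11B activity, stably transfected (CMV promoter, neomycin selection, G-418 400 µg/mL) with CYP11B1 or CYP11B2 of the named species. Assayed in DMEM/F12 with 2.5% charcoal-treated FCS. Substrate 1 µM 11-deoxycorticosterone (B2) or 11-deoxycortisol (B1), 16 hr. Aldosterone or cortisol in supernatant measured by HTRF. IC50 from 4-parameter MMF fit; selectivity factor is the B1/B2 IC50 ratio.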

[7] = Permeability of the compound measured at 18 hrs by PAMPA; format: ADME; conditions: read-out: permeability
In short: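 PAMPA sandwich format. Donor: compound diluted to 150 μM (DMSO <2%) in 0.05 M MOPSO pH 6.5 with 0.5% glycocholic acid. Acceptor: 0.05 M MOPSO pH 6.5. Membrane of 10% egg lecithin with 0.5% cholesterol in dodecane. Donor measured at start; acceptor and donor measured at ~18 hr.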

[8] = Inhibition of cynomolgus monkey CYP11B2 expressed in human G401 cells using 1-deoxycorticosterone as substrate by HTRF assay; format: cell-based, Macaca fascicularis; conditions: g-401; in short: as §2
[9] = Selectivity ratio of IC50 for cynomolgus monkey CYP11B1 expressed in human G401 cells to IC50 for cynomolgus monkey CYP11B2 expressed in human G401 cells; format: cell-based; in short: as §2
[10] = Intrinsic clearance in rat liver microsomes preincubated for 10 mins followed by NADPH regenerating system addition and measured up to 30 mins by LC/MS-MS analysis; format: ADME, Microsome
In short: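 Liver microsomes at 0.5 mg protein/mL in 100 mM potassium phosphate, pH 7.4. Compound preincubated 10 min at 37 °C. Intrinsic clearance scaled using the well-stirred liver model.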

[11] = AUC (0 to infinity) in Wister-Han rat at 3 mg/kg, po administered as single dose by LC/MS-MS analysis; format: ADME, organism-based; design: dose 3 mg/kg, route oral, time infinity; conditions: Wistar-Han, in vivo
In short: (§3)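 Male Wistar-Han rats, single dose. IV 1 mg/kg, compound at 0.5 mg/mL in NMP:saline 30/70 (v/v). Oral 3 mg/kg, 0.25 mg/mL in 2% Klucel with 0.1% Polysorbate 80. Three rats per time point. Heparinized blood taken at eight (iv) or seven (po) time points, plasma stored at -20 °C. Plasma levels by LC/MS-MS. Non-compartmental analysis.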

[12] = Protein binding in rat plasma assessed as unbound fraction at 1 uM by micro-equilibrium dialysis based LC-MS/MS analysis; format: ADME, cell-free
In short: (§4)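 Equilibrium dialysis of pooled rat or cynomolgus plasma against Soerensen buffer pH 7.4, 12–14 kDa cut-off membrane. Compounds tested in cassettes of 2–5 at 1 μM initial total concentration, with diazepam as control. Dialysis 5 hr at 37 °C under 5% CO₂. Unbound percentage by LC/MS-MS.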

[13] = Protein binding in cynomolgus monkey plasma assessed as unbound fraction at 1 uM by micro-equilibrium dialysis based LC-MS/MS analysis; format: ADME, cell-free, Macaca fascicularis; in short: as §4
[14] = Intrinsic clearance in cynomolgus monkey hepatocytes; format: ADME, cell-based, Macaca fascicularis, Hepatocyte; conditions: read-out: CLH
[15] = Plasma clearance in iv dosed cynomolgus monkey; format: ADME, organism-based, Macaca fascicularis
[16] = Dose normalized AUC in cynomolgus monkey; format: ADME, Macaca fascicularis; conditions: in vivo
[17] = Dose normalized AUC in Wister-Han rat at 1 mg/kg, iv or 3 mg/kg, po administered as single dose by LC/MS-MS analysis; format: ADME, organism-based; conditions: in vivo; in short: as §3
[18] = Free plasma concentration in cynomolgus monkey at 0.01 mg/kg; format: ADME, organism-based, Macaca fascicularis; conditions: in vivo
In short: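 Cynomolgus monkeys, 2 per group, given single oral doses of 0.01, 0.1, 1 or 10 mg/kg as a suspension in hydroxyethylcellulose/polysorbate 80/parabens vehicle, 2 mL/kg. Synacthen 14.5 µg/kg given i.m. at 1 hr. Plasma compound levels by LC/MS-MS. Average free exposure calculated from AUC0-7hr and corrected for plasma protein binding.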

[19] = target: T1, Cytochrome P450 11B2, mitochondrial (Homo sapiens, UniProt P19099); assay: Inhibition of CYP11B2 in H295R cell assessed as reduction in 18-hyroxycorticosterone by LC/MS-MS method
T1 sequence (P19099 whole entry): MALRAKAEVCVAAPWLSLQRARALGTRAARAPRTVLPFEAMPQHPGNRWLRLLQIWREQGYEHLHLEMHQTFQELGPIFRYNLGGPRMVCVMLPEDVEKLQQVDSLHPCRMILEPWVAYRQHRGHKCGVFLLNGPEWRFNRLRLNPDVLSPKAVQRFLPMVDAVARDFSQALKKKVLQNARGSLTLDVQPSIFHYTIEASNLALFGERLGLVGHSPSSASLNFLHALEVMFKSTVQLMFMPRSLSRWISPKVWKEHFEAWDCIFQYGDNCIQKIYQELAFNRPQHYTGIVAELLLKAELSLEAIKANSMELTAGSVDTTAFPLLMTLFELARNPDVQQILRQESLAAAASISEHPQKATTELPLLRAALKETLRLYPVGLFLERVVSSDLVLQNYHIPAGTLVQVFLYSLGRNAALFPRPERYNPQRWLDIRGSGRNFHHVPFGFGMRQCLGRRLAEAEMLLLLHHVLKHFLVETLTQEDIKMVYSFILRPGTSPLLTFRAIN

- Papp at 18 h [7]: 4.17 ×10⁻⁶ cm/s
- IC50 [8]: 2 nM
- predicted hepatic clearance (CLH) [10]: 5 mL/min/kg
- AUC(0-inf) [11]: 6370 ng·h/mL
- fraction unbound at 1 µM [12]: 0.052
- fraction unbound at 1 µM [13]: 0.138
- CLint scaled [14]: 7.2 mL/min/kg
- clearance [15]: 4.6 mL/min/kg
- AUC/dose [16]: 1085 kg·ng·h/mL/mg
- AUC/dose [17]: 2123 kg·ng·h/mL/mg
- Cp(f) [18]: 0.075 ng/mL
- IC50 [19]: < 1 nM
SMILES: CCS(=O)(=O)N1CC(Oc2cncc(N3C(=O)c4ccc(Cl)cc4C3(C)C)c2)C1
- Activity [1]: Non-Toxic
- Activity [2]: Non-Toxic
- inhibition [3]: inactive
- inhibition [4]: Active
- Activity [5]: Toxic
- Ratio IC50 [6]: 162
- Ratio IC50 [9]: 664
